Experimental data published in ChEMBL document CHEMBL1131626 (J Med Chem, 1998).
Values belong to the compound of their own block, whether it stands above or below them.

Key:
[1] = target: T1, Progesterone receptor (Rattus norvegicus) (UniProt Q63449); test: Fold induction as increase in BrdU labeling index over estrone treatment alone in lobular-aveolar rat mammary buds by progestin treatment; format: functional
T1 sequence (whole entry): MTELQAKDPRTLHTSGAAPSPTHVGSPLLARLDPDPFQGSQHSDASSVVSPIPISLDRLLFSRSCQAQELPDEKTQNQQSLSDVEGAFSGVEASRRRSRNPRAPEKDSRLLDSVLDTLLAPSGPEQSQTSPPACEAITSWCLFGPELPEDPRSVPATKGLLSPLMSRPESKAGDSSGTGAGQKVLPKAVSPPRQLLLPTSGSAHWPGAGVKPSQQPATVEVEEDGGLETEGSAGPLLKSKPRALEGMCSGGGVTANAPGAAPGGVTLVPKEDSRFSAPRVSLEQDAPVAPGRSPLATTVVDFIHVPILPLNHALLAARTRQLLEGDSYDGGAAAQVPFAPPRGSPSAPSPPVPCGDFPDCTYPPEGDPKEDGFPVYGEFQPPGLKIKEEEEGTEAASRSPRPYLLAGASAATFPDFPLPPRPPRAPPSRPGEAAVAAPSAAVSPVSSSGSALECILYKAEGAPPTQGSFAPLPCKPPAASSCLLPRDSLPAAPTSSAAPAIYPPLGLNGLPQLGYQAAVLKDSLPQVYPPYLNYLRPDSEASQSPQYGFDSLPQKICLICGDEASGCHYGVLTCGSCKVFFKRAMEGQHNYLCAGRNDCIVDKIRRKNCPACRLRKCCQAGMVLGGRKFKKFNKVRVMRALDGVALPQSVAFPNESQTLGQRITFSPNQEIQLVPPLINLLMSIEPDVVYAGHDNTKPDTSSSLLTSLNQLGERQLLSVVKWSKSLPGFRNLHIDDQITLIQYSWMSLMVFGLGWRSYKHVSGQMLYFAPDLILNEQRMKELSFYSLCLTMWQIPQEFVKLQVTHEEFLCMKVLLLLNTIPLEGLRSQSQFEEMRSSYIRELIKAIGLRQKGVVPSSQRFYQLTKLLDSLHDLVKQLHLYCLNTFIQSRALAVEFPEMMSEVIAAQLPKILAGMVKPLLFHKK
Procedure, shortened: (§1)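 Ovariectomized Sprague-Dawley rats, 4-5 weeks old, groups of 4-5, given estrone 10 µg sc plus oral compound in corn oil (0.5 mL) for 3 days. On day 4, BrdU 200 mg/kg ip; mammary glands taken 3 h later. Frozen sections stained with anti-BrdU/FITC. Labeling index = labeled/lobular area, averaged over 12 fields per gland, as fold over estrone alone.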

[2] = target: T1, Progesterone receptor (Rattus norvegicus); test: Fold induction as increase in BrdU labeling index over estrone treatment alone in lobular-aveolar rat mammary buds by progestin treatment at 3 mg/kg; format: functional, organism-based; design: dose 3 mg/kg; procedure, shortened: as §1
[3] = target: T2, Progesterone receptor (Homo sapiens) (UniProt P06401); test: Efficacy for progesterone receptor relative to progesterone
T2 sequence (whole entry): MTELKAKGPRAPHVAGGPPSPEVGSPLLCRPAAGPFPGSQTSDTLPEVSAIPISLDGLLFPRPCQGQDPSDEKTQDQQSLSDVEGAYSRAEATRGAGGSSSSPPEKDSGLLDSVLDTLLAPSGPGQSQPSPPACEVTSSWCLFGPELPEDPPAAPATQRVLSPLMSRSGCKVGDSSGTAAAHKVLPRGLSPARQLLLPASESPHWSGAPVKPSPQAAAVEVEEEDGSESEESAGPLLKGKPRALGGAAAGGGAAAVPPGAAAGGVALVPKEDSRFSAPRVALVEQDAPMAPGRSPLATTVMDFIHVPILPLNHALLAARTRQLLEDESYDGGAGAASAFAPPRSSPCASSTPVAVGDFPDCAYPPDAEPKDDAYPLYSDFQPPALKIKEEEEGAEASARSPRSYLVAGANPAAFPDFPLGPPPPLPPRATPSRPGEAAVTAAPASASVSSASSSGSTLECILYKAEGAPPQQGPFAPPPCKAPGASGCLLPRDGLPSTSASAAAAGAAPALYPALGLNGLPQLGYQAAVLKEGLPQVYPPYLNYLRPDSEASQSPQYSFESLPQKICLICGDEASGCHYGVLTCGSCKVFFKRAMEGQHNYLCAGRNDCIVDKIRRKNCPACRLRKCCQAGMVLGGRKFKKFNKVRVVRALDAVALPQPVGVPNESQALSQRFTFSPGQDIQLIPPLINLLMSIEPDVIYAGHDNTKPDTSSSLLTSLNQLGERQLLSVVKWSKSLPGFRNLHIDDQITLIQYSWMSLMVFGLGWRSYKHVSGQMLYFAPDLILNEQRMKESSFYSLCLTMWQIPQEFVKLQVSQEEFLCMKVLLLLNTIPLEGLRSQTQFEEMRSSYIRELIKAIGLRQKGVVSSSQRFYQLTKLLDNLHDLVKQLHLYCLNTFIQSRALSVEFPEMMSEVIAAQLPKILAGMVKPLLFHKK

Progesterone receptor [4] = target: T3, Progesterone receptor (Homo sapiens, UniProt P06401); test: Effective concentration for half-maximal activation of human progesterone receptor expressed in CV-1 cells; format: cell-based
T3 sequence (P06401 whole entry): T2 sequence (whole entry)

Progesterone receptor [5] = target: T3, Progesterone receptor; test: Binding affinity for baculovirus-expressed human progesterone receptor isoform A
Glucocorticoid receptor = target: T4, Glucocorticoid receptor (Homo sapiens, UniProt P04150); test: Binding affinity for baculovirus-expressed human glucocorticoid receptor
T4 sequence (P04150 whole entry): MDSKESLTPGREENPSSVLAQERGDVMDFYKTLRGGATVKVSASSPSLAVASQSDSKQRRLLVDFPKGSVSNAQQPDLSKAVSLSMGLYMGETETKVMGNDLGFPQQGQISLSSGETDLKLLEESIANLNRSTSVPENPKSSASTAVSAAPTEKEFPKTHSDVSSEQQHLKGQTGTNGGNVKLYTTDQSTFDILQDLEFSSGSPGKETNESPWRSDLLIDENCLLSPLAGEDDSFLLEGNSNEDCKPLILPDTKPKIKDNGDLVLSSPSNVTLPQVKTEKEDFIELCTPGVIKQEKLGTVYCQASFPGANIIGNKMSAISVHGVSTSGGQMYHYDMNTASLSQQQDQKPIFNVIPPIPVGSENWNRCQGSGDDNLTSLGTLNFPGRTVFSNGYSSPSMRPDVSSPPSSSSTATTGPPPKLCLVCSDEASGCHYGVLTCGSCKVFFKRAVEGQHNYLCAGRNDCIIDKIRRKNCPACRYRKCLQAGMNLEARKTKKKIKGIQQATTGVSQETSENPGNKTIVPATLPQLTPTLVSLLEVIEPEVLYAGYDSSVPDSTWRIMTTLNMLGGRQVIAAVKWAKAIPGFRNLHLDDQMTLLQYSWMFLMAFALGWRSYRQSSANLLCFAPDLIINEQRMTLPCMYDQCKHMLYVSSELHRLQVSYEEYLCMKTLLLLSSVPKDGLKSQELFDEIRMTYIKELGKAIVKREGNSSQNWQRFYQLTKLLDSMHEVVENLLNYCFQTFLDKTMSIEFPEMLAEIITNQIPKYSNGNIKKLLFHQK

[6] = target: T5, Progesterone receptor (Mus musculus) (UniProt Q00175); test: Effect on pregnancy in mice as corpora lutea at 3 mg/mouse dose with simultaneous 0.5 mg RU-486 dose; format: functional, organism-based
T5 sequence (whole entry): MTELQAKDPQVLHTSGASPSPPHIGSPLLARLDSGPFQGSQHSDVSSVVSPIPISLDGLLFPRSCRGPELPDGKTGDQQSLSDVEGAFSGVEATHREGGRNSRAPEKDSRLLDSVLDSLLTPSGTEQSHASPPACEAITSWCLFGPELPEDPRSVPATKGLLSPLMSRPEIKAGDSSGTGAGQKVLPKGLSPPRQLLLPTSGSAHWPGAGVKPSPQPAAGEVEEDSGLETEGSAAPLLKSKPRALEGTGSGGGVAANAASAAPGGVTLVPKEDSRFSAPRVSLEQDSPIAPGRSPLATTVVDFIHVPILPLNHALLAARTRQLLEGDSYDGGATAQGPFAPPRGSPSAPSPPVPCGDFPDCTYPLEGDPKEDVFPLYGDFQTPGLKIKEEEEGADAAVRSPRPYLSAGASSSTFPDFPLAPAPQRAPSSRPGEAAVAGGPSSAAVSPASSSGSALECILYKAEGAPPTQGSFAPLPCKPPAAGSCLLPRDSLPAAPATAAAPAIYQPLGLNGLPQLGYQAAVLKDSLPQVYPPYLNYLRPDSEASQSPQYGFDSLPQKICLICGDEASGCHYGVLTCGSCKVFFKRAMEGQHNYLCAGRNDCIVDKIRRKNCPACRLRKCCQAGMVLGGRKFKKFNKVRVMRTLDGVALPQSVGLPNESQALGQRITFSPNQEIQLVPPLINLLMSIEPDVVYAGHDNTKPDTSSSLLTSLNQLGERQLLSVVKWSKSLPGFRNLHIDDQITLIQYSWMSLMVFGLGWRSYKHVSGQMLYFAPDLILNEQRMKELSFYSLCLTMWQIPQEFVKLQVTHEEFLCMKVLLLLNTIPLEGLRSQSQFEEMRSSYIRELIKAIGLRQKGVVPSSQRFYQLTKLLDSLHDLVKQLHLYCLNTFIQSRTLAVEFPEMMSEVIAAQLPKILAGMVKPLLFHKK
Procedure, shortened: (§2)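 Mature virgin ICR mice, 10-12 weeks old, mated overnight; vaginal plug marks day 1. Oral RU486 0.5 mg (~15 mg/kg), alone or with test compound (mg/mouse), on days 2-4. Compounds in ethanol diluted with corn oil, 0.1 mL. Oil controls. Necropsy on day 8 to count corpora lutea and implantation sites and to score pregnancy. Student t-test.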

[7] = target: T5, Progesterone receptor (Mus musculus); test: Effect on pregnancy in mice as corpora lutea at 1 mg/mouse dose with simultaneous 0.5 mg RU-486 dose; format: functional, organism-based; procedure, shortened: as §2
[8] = target: T5, Progesterone receptor (Mus musculus); test: Effect on pregnancy in mice as implantation at 1 mg/mouse dose with simultaneous 0.5 mg RU-486 dose; format: functional; procedure, shortened: as §2
[9] = target: T5, Progesterone receptor (Mus musculus); test: Effect on pregnancy in mice as implantation at 3 mg/mouse dose with simultaneous 0.5 mg RU-486 dose; format: functional; procedure, shortened: as §2
[10] = target: T5, Progesterone receptor (Mus musculus); test: Effect on pregnancy in mice as percent pregnant at 1 mg/mouse dose with simultaneous 0.5 mg RU-486 dose; format: functional; procedure, shortened: as §2
[11] = target: T5, Progesterone receptor (Mus musculus); test: Effect on pregnancy in mice as percent pregnant at 3 mg/mouse dose with simultaneous 0.5 mg RU-486 dose; format: functional; procedure, shortened: as §2
[12] = target: T5, Progesterone receptor (Mus musculus); test: Effect on pregnancy in mice as number pregnant/mated at 1 mg/mouse dose with simultaneous 0.5 mg RU-486 dose; out of 10; format: functional; procedure, shortened: as §2
[13] = target: T5, Progesterone receptor (Mus musculus); test: Effect on pregnancy in mice as number pregnant/mated at 3 mg/mouse dose with simultaneous 0.5 mg RU-486 dose; out of 10; format: functional; procedure, shortened: as §2

Structure (SMILES): CC1=CC(C)(C)Nc2ccc3c(c21)C(c1cccc(Cl)c1)Oc1ccc(F)cc1-3 (single isomer, unassigned; (+)) [listing 1 of 2 here]
Efficacy [3]: 83

Structure (SMILES): CC1=CC(C)(C)Nc2ccc3c(c21)C(c1ccc(Cl)c(C)c1)Oc1ccc(F)cc1-3 (stereo in doubt) [listing 1 of 2 here]
EC50 (Progesterone receptor [4]): 147 nM
Ki (Progesterone receptor [5]): 60 nM

Structure (SMILES): CC1=CC(C)(C)Nc2ccc3c(c21)C(c1cccc(Cl)c1)Oc1ccc(F)cc1-3 (single isomer, unassigned; (-)) [listing 1 of 2 here]
EC50 (Progesterone receptor [4]): 1.3 nM
Ki (Progesterone receptor [5]): 0.1 nM

Structure (SMILES): CC1=CC(C)(C)Nc2ccc3c(c21)C(c1ccc(Cl)c(C)c1)Oc1ccc(F)cc1-3 (single isomer, unassigned; (-)) [listing 1 of 2 here]
EC50 (Progesterone receptor [4]): 2.4 nM
Ki (Progesterone receptor [5]): 0.4 nM

Structure (SMILES): CC1=CC(C)(C)Nc2ccc3c(c21)C(c1ccc(Cl)c(C)c1)Oc1ccc(F)cc1-3 (single isomer, unassigned; (-)) [listing 2 of 2 here]
Efficacy [3]: 99
Fold induction [2]: 2.5

Structure (SMILES): CC1=CC(C)(C)Nc2ccc3c(c21)C(c1ccc(Cl)c(C)c1)Oc1ccc(F)cc1-3 (stereo in doubt) [listing 2 of 2 here]
Efficacy [3]: 43

Structure (SMILES): CC1=CC(C)(C)Nc2ccc3c(c21)C(c1ccc(Cl)c(C)c1)Oc1ccc(F)cc1-3 (racemic) [listing 1 of 2 here]
Ki (Glucocorticoid receptor): 210 nM

Structure (SMILES): CC1=CC(C)(C)Nc2ccc3c(c21)C(c1ccc(Cl)c(C)c1)Oc1ccc(F)cc1-3 (racemic) [listing 2 of 2 here]
Efficacy [3]: 97

Structure (SMILES): CC1=CC(C)(C)Nc2ccc3c(c21)C(c1ccc(Cl)c(C)c1)Oc1ccc(Cl)cc1-3 (racemic)
Efficacy [3]: 73
Ki (Glucocorticoid receptor): 14 nM

Next, values leading:

Fold induction [1]: 1
Fold induction [2]: 24
Structure (SMILES): C[C@]12CC[C@@H]3c4ccc(O)cc4CC[C@H]3[C@@H]1CCC2=O

Efficacy [3]: 95
Ki (Glucocorticoid receptor): 6.3 nM
Structure (SMILES): CC1=CC(C)(C)Nc2ccc3c(c21)C(c1cccc(Cl)c1)Oc1ccc(Cl)cc1-3 (racemic)

Efficacy [3]: 117
Structure (SMILES): CC1=CC(C)(C)Nc2ccc3c(c21)C(c1cccc(Cl)c1)Oc1ccc(F)cc1-3 (racemic) [listing 1 of 2 here]

Corpora lutea [6]: 13.8
Corpora lutea [7]: 13
Implants [8]: 2.2
Implants [9]: 6.6
Pregnant [10]: 30%
Pregnant [11]: 50%
No. pregnant/mated [12]: 3
No. pregnant/mated [13]: 5
Structure (SMILES): CC#C[C@]1(O)CC[C@H]2[C@@H]3CCC4=CC(=O)CCC4=C3[C@@H](c3ccc(N(C)C)cc3)C[C@@]21C.CC1=CC(C)(C)Nc2ccc3c(c21)C(c1ccc(Cl)c(C)c1)Oc1ccc(F)cc1-3

EC50 (Progesterone receptor [4]): 135 nM
Ki (Progesterone receptor [5]): 30 nM
Structure (SMILES): CC1=CC(C)(C)Nc2ccc3c(c21)C(c1cccc(Cl)c1)Oc1ccc(F)cc1-3 (single isomer, unassigned; (+)) [listing 2 of 2 here]

Efficacy [3]: 125
Fold induction [2]: 3.6
Structure (SMILES): CC1=CC(C)(C)Nc2ccc3c(c21)C(c1cccc(Cl)c1)Oc1ccc(F)cc1-3 (single isomer, unassigned; (-)) [listing 2 of 2 here]

Ki (Glucocorticoid receptor): 133 nM
Structure (SMILES): CC1=CC(C)(C)Nc2ccc3c(c21)C(c1cccc(Cl)c1)Oc1ccc(F)cc1-3 (racemic) [listing 2 of 2 here]
